The values that follow come from the M2OR odorant receptor database.

Conditions in all cases: stereoisomer not certain
One assay has as its target T1, OR2M3 (Homo sapiens) (UniProt Q8NG83).
T1 sequence (whole entry): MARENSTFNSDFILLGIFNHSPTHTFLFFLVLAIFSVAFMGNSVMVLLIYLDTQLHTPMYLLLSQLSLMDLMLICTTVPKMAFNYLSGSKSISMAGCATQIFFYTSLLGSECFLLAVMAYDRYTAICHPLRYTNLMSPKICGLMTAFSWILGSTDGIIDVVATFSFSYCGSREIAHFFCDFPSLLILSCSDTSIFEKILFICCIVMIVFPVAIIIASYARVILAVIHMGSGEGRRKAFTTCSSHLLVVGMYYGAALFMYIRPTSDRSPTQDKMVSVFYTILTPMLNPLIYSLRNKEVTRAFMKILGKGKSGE
The method, boiled down: (§1)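 Transient luciferase assays in mammalian cell lines were common, though methods varied by source. The values come from published papers and their supplementary material, with extra details from the original authors when needed. Responsive refers to a measured signal the original authors judged statistically different from baseline, and non-responsive (inactive) to the remainder.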

A further assay concerns the target T2, OR2T10 (Homo sapiens) (UniProt Q8NGZ9).
T2 sequence (whole entry): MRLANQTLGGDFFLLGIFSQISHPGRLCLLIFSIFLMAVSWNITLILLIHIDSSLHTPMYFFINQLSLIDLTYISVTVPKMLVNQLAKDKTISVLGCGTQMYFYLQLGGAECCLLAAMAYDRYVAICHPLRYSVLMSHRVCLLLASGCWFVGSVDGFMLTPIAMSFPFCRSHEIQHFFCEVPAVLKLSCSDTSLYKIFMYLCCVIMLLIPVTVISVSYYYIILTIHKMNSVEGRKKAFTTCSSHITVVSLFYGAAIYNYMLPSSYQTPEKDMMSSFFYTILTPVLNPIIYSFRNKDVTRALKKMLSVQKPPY
In outline:
as §1

Another assay concerns the target T3, OR2M4 (Homo sapiens) (UniProt Q96R27).
T3 sequence (whole entry): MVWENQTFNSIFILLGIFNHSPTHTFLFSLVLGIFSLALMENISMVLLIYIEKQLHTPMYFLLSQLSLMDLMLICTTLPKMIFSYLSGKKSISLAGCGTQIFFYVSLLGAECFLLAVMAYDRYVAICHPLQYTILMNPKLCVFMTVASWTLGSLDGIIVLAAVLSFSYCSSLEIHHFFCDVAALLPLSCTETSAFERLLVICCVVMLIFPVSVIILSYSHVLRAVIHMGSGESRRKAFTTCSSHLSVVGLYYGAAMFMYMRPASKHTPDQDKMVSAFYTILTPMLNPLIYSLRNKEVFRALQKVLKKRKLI
The method, boiled down: as §1

The target in a further assay is OR2M5 (Homo sapiens) (UniProt A3KFT3). The method, boiled down:
as §1

A further assay deals with OR2M5 D11G. In outline: as §1
For the next assay, the target named is T4, OR2M7 (Homo sapiens) (UniProt Q8NG81).
T4 sequence (whole entry): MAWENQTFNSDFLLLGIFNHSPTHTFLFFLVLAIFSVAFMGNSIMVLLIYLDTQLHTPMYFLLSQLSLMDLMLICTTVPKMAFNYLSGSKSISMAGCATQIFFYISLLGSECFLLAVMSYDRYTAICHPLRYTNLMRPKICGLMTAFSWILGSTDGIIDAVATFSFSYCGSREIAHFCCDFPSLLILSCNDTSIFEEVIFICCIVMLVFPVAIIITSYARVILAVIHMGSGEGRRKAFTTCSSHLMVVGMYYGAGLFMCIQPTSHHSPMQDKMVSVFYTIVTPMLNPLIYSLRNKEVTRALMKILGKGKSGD
In outline:
as §1

A further assay addresses OR2S2 (Homo sapiens) (UniProt Q9NQN1). In outline: as §1
The next assay concerns the target OR2T1 (Homo sapiens) (UniProt O43869). The method, boiled down: as §1
In another assay the target is OR2T11 (Homo sapiens) (UniProt Q8NH01). In outline: as §1
In a further assay the target is OR2T12 (Homo sapiens) (UniProt Q8NG77). The method, boiled down: as §1
A further assay deals with OR2T2 (Homo sapiens) (UniProt Q6IF00). The method, boiled down:
as §1

The next assay has as its system OR2T2 L104F L262Q. In outline:
as §1

A further assay concerns OR2T2 L104F. In outline: as §1
The subject of another assay is OR2T2 Q313H. In outline: as §1
A further assay addresses OR2T27 (Homo sapiens) (UniProt Q8NH04). The method, boiled down:
as §1

The next assay has as its target OR2T29 (Homo sapiens) (UniProt Q8NH02). The method, boiled down:
as §1

Another assay has as its target OR2T3 (Homo sapiens) (UniProt Q8NH03). The method, boiled down:
as §1

The next assay relates to OR2T3 L256F. In outline:
as §1

A further assay concerns OR2T3 R298C. In outline:
as §1

The test system of another assay is OR2T3 Y109H. The method, boiled down: as §1
OR2T3 Y109H, sequence (as listed by the source, stated change not applied): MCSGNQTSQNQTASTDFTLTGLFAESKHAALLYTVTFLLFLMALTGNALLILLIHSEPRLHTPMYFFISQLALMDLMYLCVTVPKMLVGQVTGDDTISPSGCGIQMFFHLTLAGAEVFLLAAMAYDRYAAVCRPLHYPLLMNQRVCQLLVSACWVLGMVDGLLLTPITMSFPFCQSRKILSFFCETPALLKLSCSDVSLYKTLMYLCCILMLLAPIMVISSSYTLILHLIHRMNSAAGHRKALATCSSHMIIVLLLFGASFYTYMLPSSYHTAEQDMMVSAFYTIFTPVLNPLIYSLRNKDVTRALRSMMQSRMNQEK

OR2T11 (Homo sapiens), sequence (Q8NH01 whole entry): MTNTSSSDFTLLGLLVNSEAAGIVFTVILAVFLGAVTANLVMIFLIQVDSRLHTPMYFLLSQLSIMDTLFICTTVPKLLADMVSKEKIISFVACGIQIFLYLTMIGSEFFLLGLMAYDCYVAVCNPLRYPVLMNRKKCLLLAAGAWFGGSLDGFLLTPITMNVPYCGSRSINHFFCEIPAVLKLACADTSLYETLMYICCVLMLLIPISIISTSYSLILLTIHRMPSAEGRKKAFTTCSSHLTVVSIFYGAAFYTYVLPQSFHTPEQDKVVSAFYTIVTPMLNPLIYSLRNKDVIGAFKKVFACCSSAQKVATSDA
OR2T3 (Homo sapiens), sequence (Q8NH03 whole entry): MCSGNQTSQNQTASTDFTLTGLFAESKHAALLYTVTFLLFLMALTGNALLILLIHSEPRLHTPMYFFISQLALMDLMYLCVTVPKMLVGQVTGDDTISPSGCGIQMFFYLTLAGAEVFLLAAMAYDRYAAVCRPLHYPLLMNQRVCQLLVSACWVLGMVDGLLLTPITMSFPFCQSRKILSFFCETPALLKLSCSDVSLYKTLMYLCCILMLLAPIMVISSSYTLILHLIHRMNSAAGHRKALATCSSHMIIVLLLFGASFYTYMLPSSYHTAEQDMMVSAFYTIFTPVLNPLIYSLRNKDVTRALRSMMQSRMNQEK
OR2T29 (Homo sapiens), sequence (Q8NH02 whole entry): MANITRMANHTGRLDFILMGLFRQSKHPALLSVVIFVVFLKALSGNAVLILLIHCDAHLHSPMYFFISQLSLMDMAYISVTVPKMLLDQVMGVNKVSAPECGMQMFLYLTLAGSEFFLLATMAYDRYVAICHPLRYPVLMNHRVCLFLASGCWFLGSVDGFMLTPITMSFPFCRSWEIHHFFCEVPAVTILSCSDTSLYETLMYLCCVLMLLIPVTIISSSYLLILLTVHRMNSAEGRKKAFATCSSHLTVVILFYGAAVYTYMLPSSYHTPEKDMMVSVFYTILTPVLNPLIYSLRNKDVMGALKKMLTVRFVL
OR2T27 (Homo sapiens), sequence (Q8NH04 whole entry): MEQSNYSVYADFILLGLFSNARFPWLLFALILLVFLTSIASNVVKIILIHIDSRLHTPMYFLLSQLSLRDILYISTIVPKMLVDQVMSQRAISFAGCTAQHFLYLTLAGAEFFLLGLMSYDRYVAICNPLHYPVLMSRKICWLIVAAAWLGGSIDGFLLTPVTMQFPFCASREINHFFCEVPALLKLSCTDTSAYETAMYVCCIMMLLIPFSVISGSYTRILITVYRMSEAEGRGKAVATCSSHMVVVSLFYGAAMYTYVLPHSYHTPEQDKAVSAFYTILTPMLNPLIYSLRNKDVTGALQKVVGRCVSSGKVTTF
OR2S2 (Homo sapiens), sequence (Q9NQN1 whole entry): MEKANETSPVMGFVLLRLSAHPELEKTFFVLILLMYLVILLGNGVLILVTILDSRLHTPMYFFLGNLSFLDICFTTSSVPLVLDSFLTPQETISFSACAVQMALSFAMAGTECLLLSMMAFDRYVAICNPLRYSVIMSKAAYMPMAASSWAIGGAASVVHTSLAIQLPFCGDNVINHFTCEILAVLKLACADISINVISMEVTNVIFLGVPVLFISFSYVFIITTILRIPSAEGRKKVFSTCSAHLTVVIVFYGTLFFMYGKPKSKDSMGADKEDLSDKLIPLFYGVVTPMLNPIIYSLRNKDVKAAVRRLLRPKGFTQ
OR2M5 (Homo sapiens), sequence (A3KFT3 whole entry): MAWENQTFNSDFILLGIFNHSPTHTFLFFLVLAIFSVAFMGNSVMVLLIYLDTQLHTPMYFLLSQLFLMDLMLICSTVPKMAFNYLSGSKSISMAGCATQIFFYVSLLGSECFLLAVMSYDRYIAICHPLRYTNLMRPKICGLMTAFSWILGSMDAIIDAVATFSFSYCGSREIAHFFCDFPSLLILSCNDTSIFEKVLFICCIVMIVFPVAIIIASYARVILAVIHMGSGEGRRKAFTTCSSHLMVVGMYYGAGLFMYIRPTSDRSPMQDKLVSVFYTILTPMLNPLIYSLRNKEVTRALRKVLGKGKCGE
OR2T2 (Homo sapiens), sequence (Q6IF00 whole entry): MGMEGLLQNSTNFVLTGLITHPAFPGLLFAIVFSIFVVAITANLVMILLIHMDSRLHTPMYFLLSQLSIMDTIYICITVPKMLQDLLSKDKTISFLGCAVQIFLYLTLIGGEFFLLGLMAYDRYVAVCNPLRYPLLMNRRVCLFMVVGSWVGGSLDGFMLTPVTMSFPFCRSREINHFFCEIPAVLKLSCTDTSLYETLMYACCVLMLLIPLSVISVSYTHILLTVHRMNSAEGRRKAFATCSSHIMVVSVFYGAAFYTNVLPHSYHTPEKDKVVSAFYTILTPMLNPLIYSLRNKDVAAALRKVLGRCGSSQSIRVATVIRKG
OR2T1 (Homo sapiens), sequence (O43869 whole entry): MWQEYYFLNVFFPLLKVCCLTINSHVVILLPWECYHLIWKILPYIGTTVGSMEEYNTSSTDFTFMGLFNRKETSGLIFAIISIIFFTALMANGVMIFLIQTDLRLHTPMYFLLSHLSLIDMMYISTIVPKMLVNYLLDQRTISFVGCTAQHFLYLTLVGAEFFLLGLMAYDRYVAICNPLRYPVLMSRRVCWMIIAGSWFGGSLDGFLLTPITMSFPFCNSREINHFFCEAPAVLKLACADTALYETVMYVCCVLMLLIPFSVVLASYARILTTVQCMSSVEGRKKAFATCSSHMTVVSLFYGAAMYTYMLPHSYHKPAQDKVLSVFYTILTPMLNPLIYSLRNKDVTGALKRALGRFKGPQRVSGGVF
OR2T12 (Homo sapiens), sequence (Q8NG77 whole entry): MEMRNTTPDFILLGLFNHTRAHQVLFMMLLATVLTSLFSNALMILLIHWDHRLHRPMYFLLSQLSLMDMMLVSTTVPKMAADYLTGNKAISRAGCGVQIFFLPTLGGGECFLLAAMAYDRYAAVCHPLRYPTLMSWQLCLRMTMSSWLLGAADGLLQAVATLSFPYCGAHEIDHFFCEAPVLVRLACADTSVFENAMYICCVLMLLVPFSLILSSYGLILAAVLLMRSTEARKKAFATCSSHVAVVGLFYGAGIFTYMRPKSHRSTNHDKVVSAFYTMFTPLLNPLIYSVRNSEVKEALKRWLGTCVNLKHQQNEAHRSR
OR2T2 L104F, sequence (as listed by the source, stated change not applied): as the sequence (Q6IF00 whole entry) above, with L104F counted along it
OR2T3 L256F, sequence (as listed by the source, stated change not applied): as the sequence (Q8NH03 whole entry) above, with L256F counted along it
OR2T2 Q313H, sequence (as listed by the source, stated change not applied): as the sequence (Q6IF00 whole entry) above, with Q313H counted along it
OR2M5 D11G, sequence (as listed by the source, stated change not applied): as the sequence (A3KFT3 whole entry) above, with D11G counted along it
OR2T3 R298C, sequence (as listed by the source, stated change not applied): as the sequence (Q8NH03 whole entry) above, with R298C counted along it

In the case of `C=CCc1ccc(OC)cc1`, the “odorant receptor agonist call” value with OR2M3 (Homo sapiens) and with OR2T10 (Homo sapiens) was “inactive” in each case.
For the molecule `C=CCOC(=O)Cc1ccccc1`, the “odorant receptor agonist call” value with OR2M3 (Homo sapiens), in the assay with OR2M4 (Homo sapiens), with OR2M5 (Homo sapiens), in the assay on OR2M5 D11G, in the assay with OR2M7 (Homo sapiens) and with OR2S2 (Homo sapiens) was “inactive” in each case. The “odorant receptor agonist call” value with OR2T1 (Homo sapiens), in the assay with OR2T10 (Homo sapiens), in the assay with OR2T11 (Homo sapiens), with OR2T12 (Homo sapiens), with OR2T2 (Homo sapiens) and with OR2T2 L104F L262Q was “inactive” each time. Also, the “odorant receptor agonist call” value in the assay on OR2T2 L104F, in the assay with OR2T2 Q313H, with OR2T27 (Homo sapiens), with OR2T29 (Homo sapiens), with OR2T3 (Homo sapiens) and in the assay on OR2T3 L256F was “inactive” throughout. The “odorant receptor agonist call” value in the assay on OR2T3 R298C and with OR2T3 Y109H was “inactive” throughout.
With `SCc1ccco1`, the “odorant receptor agonist call” value with OR2M3 (Homo sapiens) is “inactive”.
As for `Cc1ccc(O)c(C)c1`, in the assay with OR2M3 (Homo sapiens), the “odorant receptor agonist call” value was “inactive”.
For the molecule `CSSC`, the “odorant receptor agonist call” value with OR2M3 (Homo sapiens) was “inactive”.
For `O=CC=Cc1ccccc1`, the “odorant receptor agonist call” value with OR2M4 (Homo sapiens) and with OR2T10 (Homo sapiens) was “active” each time.
Take `Cc1ccccc1O`: the “odorant receptor agonist call” value with OR2M3 (Homo sapiens) is “inactive”.
As for `O=Cc1ccccc1`, the “odorant receptor agonist call” value with OR2M4 (Homo sapiens) and in the assay with OR2T10 (Homo sapiens) was “inactive” in each case.
As for `CCOC(=O)Cc1ccccc1`, the “odorant receptor agonist call” value in the assay with OR2M3 (Homo sapiens) was “inactive”.
As to `O=c1cc(O)c2ccccc2o1`, the “odorant receptor agonist call” value with OR2M7 (Homo sapiens) was “inactive”.
As to `C=CCSSCC=C`, in the assay with OR2M3 (Homo sapiens), the “odorant receptor agonist call” value is “inactive”.
For `COc1ccc(C=O)cc1`, the “odorant receptor agonist call” value with OR2M3 (Homo sapiens) was “inactive”.
Regarding `O=C(O)Cc1ccccc1`, the “odorant receptor agonist call” value with OR2M3 (Homo sapiens) was “inactive”.
`CCC1CCC(=O)O1` (centres undefined): in the assay with OR2M7 (Homo sapiens), the “odorant receptor agonist call” value was “inactive”.
Consider `C=CCc1ccccc1`, for which, in the assay with OR2M7 (Homo sapiens), the “odorant receptor agonist call” value is “inactive”.
Take `Cc1c([N+](=O)[O-])c(C)c([N+](=O)[O-])c(C(C)(C)C)c1[N+](=O)[O-]`: the “odorant receptor agonist call” value with OR2M3 (Homo sapiens), with OR2M5 (Homo sapiens), with OR2M7 (Homo sapiens), with OR2S2 (Homo sapiens), in the assay with OR2T1 (Homo sapiens) and with OR2T10 (Homo sapiens) was “inactive” in each case. Besides, the “odorant receptor agonist call” value with OR2T11 (Homo sapiens), in the assay with OR2T12 (Homo sapiens), with OR2T2 (Homo sapiens), in the assay with OR2T27 (Homo sapiens), in the assay with OR2T29 (Homo sapiens) and with OR2T3 (Homo sapiens) was “inactive” each time.
